How the values were obtained:
Type in all cases: functional
NCI-H522 = assay: Cytotoxicity against human NCI-H522 cells assessed as cell growth at 0.01 uM after 48 hrs by sulforhodamine B assay; conditions: NCI-H522, 48 h, read-out: Activity
NCI-H23 = assay: Cytotoxicity against human NCI-H23 cells assessed as cell growth at 0.01 uM after 48 hrs by sulforhodamine B assay; conditions: NCI-H23, 48 h, read-out: Activity
MDA-MB-231 [1] = assay: Cytotoxicity against human MDA-MB-231 cells assessed as cell growth at 1 uM after 48 hrs by sulforhodamine B assay; conditions: MDA-MB-231, 48 h, read-out: Activity
Malme-3M = assay: Cytotoxicity against human MALME-3M cells assessed as cell growth at 0.001 uM after 48 hrs by sulforhodamine B assay; conditions: read-out: Activity
MDA-MB-435 = assay: Cytotoxicity against human MDA-MB-435 cells assessed as cell growth at 1 uM after 48 hrs by sulforhodamine B assay; conditions: MDA-MB-435, 48 h, read-out: Activity
KM12 = assay: Cytotoxicity against human KM12 cells assessed as cell growth at 100 nM after 48 hrs by sulforhodamine B assay; conditions: KM12, 48 h, read-out: Activity
SNB-19 [2] = assay: Growth inhibition of human SNB19 cells after 48 hrs by sulforhodamine B assay; conditions: SNB-19, 48 h; for CC50: read-out: LC50 (the source's name)
Method in brief: (§1)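 NCI 60-cell screen, five-dose mode. Cells grown in RPMI 1640 with 5% FBS and 2 mM L-glutamine and plated at 5000-40,000 cells/well according to doubling time. After 24 h preincubation, a Tz plate was TCA-fixed. Five concentrations (10-fold or 1/2 log dilutions) were applied for 48 h at 37 °C. SRB staining read at 515 nm. IC50 taken from [(Ti-Tz)/(C-Tz)]×100 = 50.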

LOX IMVI = assay: Cytotoxicity against human LOXIMVI cells assessed as cell growth at 100 nM after 48 hrs by sulforhodamine B assay; conditions: read-out: Activity
DU-145 = assay: Cytotoxicity against human DU145 cells assessed as cell growth at 10 uM; conditions: read-out: Activity
Method in brief: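 Single-dose NCI-60 screen at 10 µM. Cells were grown in RPMI 1640 with 5% FBS and 2 mM L-glutamine, then treated for 48 h at 37 °C. Protein was measured by SRB staining with absorbance at 515 nm. Percentage growth was recorded, and inhibition percentage was calculated as 100 minus growth percentage.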

SNB-75 = assay: Growth inhibition of human SNB75 cells after 48 hrs by sulforhodamine B assay; conditions: SNB-75, 48 h; for CC50: read-out: LC50 (the source's name); method in brief: as §1
UO-31 = assay: Cytotoxicity against human UO31 cells assessed as cell growth at 1 uM after 48 hrs by sulforhodamine B assay; conditions: UO-31, 48 h, read-out: Activity
PC-3 = assay: Cytotoxicity against human PC3 cells assessed as cell growth at 0.01 uM after 48 hrs by sulforhodamine B assay; conditions: PC-3, 48 h, read-out: Activity
SNB-19 [3] = assay: Cytotoxicity against human SNB19 cells assessed as cell growth at 1 uM after 48 hrs by sulforhodamine B assay; conditions: SNB-19, 48 h, read-out: Activity
T47D = assay: Cytotoxicity against human T47D cells assessed as cell growth at 10 uM after 48 hrs by sulforhodamine B assay; conditions: read-out: Activity
SK-MEL-2 = assay: Cytotoxicity against human SK-MEL-2 cells assessed as cell growth at 1 uM after 48 hrs by sulforhodamine B assay; conditions: SK-MEL-2, 48 h, read-out: Activity
CAKI-1 = assay: Growth inhibition of human Caki1 cells after 48 hrs by sulforhodamine B assay; conditions: CAKI-1, 48 h; for CC50: read-out: LC50 (the source's name)
Method in brief: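 NCI five-dose SRB assay in RPMI 1640 with 5% FBS and 2 mM L-glutamine. Cells were preincubated 24 h, then exposed 48 h at 37 °C to five concentrations (10-fold or half-log serial dilutions from DMSO stocks). TCA fixation, SRB staining, and absorbance at 515 nm followed. IC50 was taken where [(Ti−Tz)/(C−Tz)]×100 = 50, with Tz as time-zero cell density.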

HCT-116 = assay: Cytotoxicity against human HCT116 cells assessed as cell growth at 0.01 uM after 48 hrs by sulforhodamine B assay; conditions: HCT-116, 48 h, read-out: Activity
[4] = Cytotoxicity against human Hs 578T cells assessed as cell growth at 0.001 uM after 48 hrs by sulforhodamine B assay; conditions: read-out: Activity
SW-620 = assay: Cytotoxicity against human SW620 cells assessed as cell growth at 0.001 uM after 48 hrs by sulforhodamine B assay; conditions: SW-620, 48 h, read-out: Activity
HT-29 = assay: Cytotoxicity against human HT-29 cells assessed as cell growth at 0.01 uM after 48 hrs by sulforhodamine B assay; conditions: HT-29, 48 h, read-out: Activity
OVCAR-8 = assay: Cytotoxicity against human OVCAR8 cells assessed as cell growth at 0.01 uM after 48 hrs by sulforhodamine B assay; conditions: OVCAR-8, 48 h, read-out: Activity
HCT-15 = assay: Cytotoxicity against human HCT15 cells assessed as cell growth at 10 uM after 48 hrs by sulforhodamine B assay; conditions: HCT-15, 48 h, read-out: Activity
MDA-MB-468 = assay: Cytotoxicity against human MDA-MB-468 cells assessed as cell growth at 0.001 uM after 48 hrs by sulforhodamine B assay; conditions: MDA-MB-468, 48 h, read-out: Activity
OVCAR-5 = assay: Cytotoxicity against human OVCAR5 cells assessed as cell growth at 0.01 uM after 48 hrs by sulforhodamine B assay; conditions: OVCAR-5, 48 h, read-out: Activity
M14 = assay: Cytotoxicity against human M14 cells assessed as cell growth at 1 uM after 48 hrs by sulforhodamine B assay; conditions: M14, 48 h, read-out: Activity
786-0 = assay: Cytotoxicity against human 786-0 cells assessed as cell growth at 1 uM after 48 hrs by sulforhodamine B assay; conditions: 786-0, 48 h, read-out: Activity
Method in brief: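 NCI-60 five-dose screen. Cells were grown in RPMI 1640 with 5% FBS and 2 mM L-glutamine, plated at 5000–40,000 cells/well and preincubated for 24 h. Time-zero plates were TCA-fixed. DMSO-solubilized drug was added at five concentrations (10-fold or ½-log serial dilutions) for 48 h at 37 °C, 5% CO2. Cells were TCA-fixed, stained with 0.4% SRB and read at 515 nm. Percent growth used time-zero, control and test absorbances.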

MDA-MB-231 [5] = assay: Cytotoxicity against human MDA-MB-231 cells assessed as cell growth at 10 uM; conditions: read-out: Activity
Method in brief: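 NCI-60 screen: cells grown in RPMI 1640 with 5% FBS and 2 mM L-glutamine, plated at 5000–40,000 cells/well according to doubling time, and preincubated 24 h at 37 °C, 5% CO2. The single 10 µM dose (DMSO stock) was added, then incubated 48 h. Cells were TCA-fixed and stained with 0.4% SRB, read at 515 nm, and growth % calculated against time-zero and control plates.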

SMILES | growth at 0.01 µM (NCI-H522) [%] | growth at 0.01 µM (NCI-H23) [%] | growth at 1 µM (MDA-MB-231 [1]) [%] | growth at 0.001 µM (Malme-3M) [%] | growth at 1 µM (MDA-MB-435) [%] | growth at 0.1 µM (KM12) [%] | GI50 (SNB-19 [2]) [µM] | TGI (SNB-19 [2]) [µM] | CC50 (SNB-19 [2]) [µM] | growth at 0.1 µM (LOX IMVI) [%] | growth at 10 µM (DU-145) [%] | GI50 (SNB-75) [µM] | CC50 (SNB-75) [µM] | growth at 1 µM (UO-31) [%] | growth at 0.01 µM (PC-3) [%] | growth at 1 µM (SNB-19 [3]) [%] | growth at 10 µM (T47D) [%] | growth at 1 µM (SK-MEL-2) [%] | GI50 (CAKI-1) [µM] | TGI (CAKI-1) [µM] | other results
COc1cc(C)cc(-c2c(-c3ccnc(-c4ccc(N(C)C)cc4)c3)cnn2CC#N)c1 | -7 | 67 | 17 | 97 | -29 | -36 | 0.362 | > 100 | > 100 | 19 | 3.17 | 0.0694 | > 100 | 12 | 30 | 36 | 6 | 11 | 0.0369 | 0.0893 | TGI (SNB-75): > 100 µM; CC50 (CAKI-1): > 100 µM; growth at 0.01 µM (HCT-116): 44%; growth at 0.001 µM [4]: 88%; growth at 0.001 µM (SW-620): 105%; growth at 0.01 µM (HT-29): 26%; growth at 0.01 µM (OVCAR-8): 28%; growth at 10 µM (HCT-15): 9%; growth at 0.001 µM (MDA-MB-468): 93%; growth at 0.01 µM (OVCAR-5): 73%; growth at 1 µM (M14): -9%; growth at 1 µM (786-0): 2%; growth at 10 µM (MDA-MB-231 [5]): 18.7%
COc1cc(C)cc(-c2nn(CC#N)cc2-c2ccc(-c3cccc(C(C)=O)c3)nc2)c1 | 82 | 91 | 13 | 97 | -44 | 75 | 6.62 | > 100 | > 100 | 82 | 39 | 1.96 | > 100 | 21 | 88 | 39 | -29 | 22 | 1.91 | 10.5 | TGI (SNB-75): 6.24 µM; CC50 (CAKI-1): > 100 µM; growth at 0.01 µM (HCT-116): 93%; growth at 0.001 µM [4]: 84%; growth at 0.001 µM (SW-620): 96%; growth at 0.01 µM (HT-29): 93%; growth at 0.01 µM (OVCAR-8): 88%; growth at 10 µM (HCT-15): 3%; growth at 0.001 µM (MDA-MB-468): 83%; growth at 0.01 µM (OVCAR-5): 68%; growth at 1 µM (M14): -53%; growth at 1 µM (786-0): 15%; growth at 10 µM (MDA-MB-231 [5]): 34.8%
COc1cc(C)cc(-c2c(-c3ccnc(-c4ccc(C(C)=O)cc4)c3)cnn2CC#N)c1 | 81 | 95 | 21 | 105 | 17 | 85 | > 100 | > 100 | > 100 | 85 | 103 | 2.08 | > 100 | 11 | 88 | 60 | -12 | 34 | 4.24 | > 100 | CC50 (CAKI-1): > 100 µM; growth at 0.01 µM (HCT-116): 91%; growth at 0.001 µM [4]: 95%; growth at 0.001 µM (SW-620): 96%; growth at 0.01 µM (HT-29): 96%; growth at 0.01 µM (OVCAR-8): 83%; growth at 10 µM (HCT-15): 12%; growth at 0.001 µM (MDA-MB-468): 92%; growth at 0.01 µM (OVCAR-5): 70%; growth at 1 µM (M14): -19%; growth at 1 µM (786-0): 10%; growth at 10 µM (MDA-MB-231 [5]): 63.8%
Cc1cc(O)cc(-c2nn(CC#N)cc2-c2ccnc(-c3ccc(N(C)C)cc3)c2)c1 | 84 | 96 | 11 | 91 | -49 | 66 | 4.54 | 43.9 | > 100 | 101 | 80.3 | 1.86 | > 100 | 19 | 92 | 28 | -44 | 11 | 2.89 | 16.4 | TGI (SNB-75): 5.94 µM; CC50 (CAKI-1): > 100 µM; growth at 0.01 µM (HCT-116): 98%; growth at 0.001 µM [4]: 98%; growth at 0.001 µM (SW-620): 99%; growth at 0.01 µM (HT-29): 96%; growth at 0.01 µM (OVCAR-8): 97%; growth at 10 µM (HCT-15): -39%; growth at 0.001 µM (MDA-MB-468): 98%; growth at 0.01 µM (OVCAR-5): 91%; growth at 1 µM (M14): -39%; growth at 1 µM (786-0): 14%; growth at 10 µM (MDA-MB-231 [5]): 40.8%
COc1cc(C)cc(-c2nn(CC#N)cc2-c2ccnc(-c3ccc(N(C)C)cc3)c2)c1 | 87 | 97 | -15 | 88 | -7 | 10 | 0.567 | > 100 | > 100 | 39 | 2.87 | 0.286 | > 100 | 18 | 96 | 19 | -32 | 23 | 0.345 | 18.2 | TGI (SNB-75): 0.848 µM; CC50 (CAKI-1): > 100 µM; growth at 0.01 µM (HCT-116): 97%; growth at 0.001 µM [4]: 103%; growth at 0.001 µM (SW-620): 98%; growth at 0.01 µM (HT-29): 105%; growth at 0.01 µM (OVCAR-8): 97%; growth at 10 µM (HCT-15): -20%; growth at 0.001 µM (MDA-MB-468): 96%; growth at 0.01 µM (OVCAR-5): 93%; growth at 1 µM (M14): -7%; growth at 1 µM (786-0): -8%; growth at 10 µM (MDA-MB-231 [5]): -2.19%
Cc1cc(O)cc(-c2nn(CC#N)cc2-c2ccnc(-c3ccc(Oc4ccccc4)cc3)c2)c1 | 72 | 93 | -13 | 88 | -18 | 85 | 1.07 | 23.4 | 51.1 | 103 | 76.7 | 3.82 | 42 | 19 | 86 | 55 | -67 | 6 | 1.8 | 5.78 | TGI (SNB-75): 17.1 µM; CC50 (CAKI-1): 41 µM; growth at 0.01 µM (HCT-116): 94%; growth at 0.001 µM [4]: 103%; growth at 0.001 µM (SW-620): 93%; growth at 0.01 µM (HT-29): 104%; growth at 0.01 µM (OVCAR-8): 91%; growth at 10 µM (HCT-15): -73%; growth at 0.001 µM (MDA-MB-468): 91%; growth at 0.01 µM (OVCAR-5): 72%; growth at 1 µM (M14): -96%; growth at 1 µM (786-0): -34%; growth at 10 µM (MDA-MB-231 [5]): 46.7%

Source: ChEMBL document CHEMBL1165950, “Design and synthesis of new potent anticancer pyrazoles with high FLT3 kinase inhibitory selectivity” (Bioorg Med Chem, 2010)
